Reference: ChEMBL document CHEMBL1152612, “Ursolic acid derivatives induce cell cycle arrest and apoptosis in NTUB1 cells associated with reactive oxygen species” (Bioorg Med Chem, 2009)
Active and inactive are the calls of the source. No cut-off for these calls is given here.

Key:
[1] = Cytotoxicity against human NTUB1 cells after 72 hrs by MTT assay; format: functional, cell-based; conditions: NTUB1, 72 h
Summary of the method: (§1)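 Cells grown in RPMI 1640 with 10% FBS, penicillin/streptomycin and 2 mM L-glutamine at 37 °C under 5% CO₂. Seeded 1800 cells/well, left overnight, then given graded compound concentrations for 72 h; compounds diluted from DMSO, 0.1% DMSO in medium and in controls. MTT 2 mg/mL in PBS for 3 h, formazan dissolved in DMSO, absorbance 540 nm. Viability given as % of control; IC50 by median-effect analysis, mean ± SD.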

Tubulin (Homo sapiens) = Tubulin (Homo sapiens) (UniProt P68371+Q9H4B7+P0DPH7+P68366+Q13509+Q71U36+P04350+Q3ZCM7+P07437+P68363+Q9BQE3+Q6PEY2+Q13885+Q9BVA1+Q9BUF5); assay: Inhibition of tubulin polymerization in human NTUB1 cells assessed as blockade of microtubule assembly at 10 nM by indirect immunofluorescence staining; format: cell-based
Summary of the method: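 NTUB1 cells on coverslips were treated for 24 h, then fixed in 2% formaldehyde/PBS for 20 min and in cold methanol (−20 °C) for 3 min. Stained with anti-α-tubulin monoclonal antibody for 3 h at room temperature, then rhodamine-conjugated secondary antibody for 1 h in the dark. Mounted in 80% glycerol/PBS and examined by fluorescence microscopy.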

[2] = Cytotoxicity against human NTUB1 cells assessed as cell viability at >30 uM after 72 hrs by MTT assay; format: functional; summary of the method: as §1
PC-3 = assay: Cytotoxicity against human PC3 cells at 50 uM after 72 hrs by MTT assay; format: functional, cell-based; summary of the method: as §1
A549 = assay: Cytotoxicity against human A549 cells at 50 uM after 72 hrs by MTT assay; format: functional, cell-based; summary of the method: as §1
[3] = Induction of apoptosis in human NTUB1 cells assessed as accumulation at subG1 phase at 20 uM after 24 hrs using propidium iodide staining by flow cytometry; format: functional
Summary of the method: (§2)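 NTUB1 cells plated at 8 × 10⁵ per 10 cm dish and exposed to compound for 24 or 48 h; untreated controls got medium alone. Cells trypsinized, PBS-washed and fixed overnight in ice-cold MeOH at −20 °C, then stained with 50 µg/mL propidium iodide plus RNase A. DNA content was read by flow cytometry, with apoptosis taken as sub-G1 accumulation. Three independent experiments.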

[4] = Cell cycle arrest in human NTUB1 cells assessed as accumulation at G1 phase at 20 uM after 24 hrs using propidium iodide staining by flow cytometry; format: functional, cell-based; summary of the method: as §2
[5] = Cell cycle arrest in human NTUB1 cells assessed as accumulation at S phase at 20 uM after 24 hrs using propidium iodide staining by flow cytometry; format: functional, cell-based; summary of the method: as §2
[6] = Cell cycle arrest in human NTUB1 cells assessed as accumulation at G2/M phase at 20 uM after 24 hrs using propidium iodide staining by flow cytometry; format: functional, cell-based; summary of the method: as §2
[7] = Induction of apoptosis in human NTUB1 cells assessed as accumulation at subG1 phase at 40 uM after 24 hrs using propidium iodide staining by flow cytometry; format: functional; summary of the method: as §2
[8] = Cell cycle arrest in human NTUB1 cells assessed as accumulation at G1 phase at 40 uM after 24 hrs using propidium iodide staining by flow cytometry; format: functional, cell-based; summary of the method: as §2
[9] = Cell cycle arrest in human NTUB1 cells assessed as accumulation at S phase at 40 uM after 24 hrs using propidium iodide staining by flow cytometry; format: functional, cell-based; summary of the method: as §2
[10] = Cell cycle arrest in human NTUB1 cells assessed as accumulation at G2/M phase at 40 uM after 24 hrs using propidium iodide staining by flow cytometry; format: functional, cell-based; summary of the method: as §2

Which IC50 [1] does the source give for `CC(C)CC(=O)O[C@H]1CC[C@]2(C)[C@H]3CC=C4[C@@H]5[C@@H](C)[C@H](C)CC[C@]5(C(=O)O)CC[C@@]4(C)[C@]3(C)CC[C@H]2C1(C)C` here?
The IC50 was 31 µM.

With `CC(=O)O[C@H]1C(=O)[C@@]2(C)[C@H]([C@H](OC(=O)c3ccccc3)[C@]3(O)C[C@H](OC(=O)[C@H](O)[C@@H](NC(=O)c4ccccc4)c4ccccc4)C(C)=C1C3(C)C)[C@]1(OC(C)=O)CO[C@@H]1C[C@@H]2O` as the compound, how does the Activity (Tubulin (Homo sapiens)) read?
Its Activity is “Active”.

With `C[C@H]1[C@H](C)CC[C@]2(C(=O)OCC(=O)OC(C)(C)C)CC[C@]3(C)C(=CC[C@@H]4[C@@]5(C)CC[C@H](O)C(C)(C)[C@@H]5CC[C@]43C)[C@H]12` as the compound, how does the Activity [2] read?
The Activity was 64.85%.

And the IC50 [1]?
The IC50 was over 30 µM.

Which IC50 [1] does the source give for `CCCCCOC(=O)[C@]12CC[C@@H](C)[C@H](C)[C@H]1C1=CC[C@@H]3[C@@]4(C)CC[C@H](O)C(C)(C)[C@@H]4CC[C@@]3(C)[C@]1(C)CC2` here?
The IC50 was 27.8 µM.

Which results are given for `CCC(=O)O[C@H]1CC[C@]2(C)[C@H]3CC=C4[C@@H]5[C@@H](C)[C@H](C)CC[C@]5(C(=O)O)CC[C@@]4(C)[C@]3(C)CC[C@H]2C1(C)C`?
Activity [2]: 72.53%; IC50 [1]: > 30 µM

For `C[C@H]1[C@H](C)CC[C@]2(C(=O)O)CC[C@]3(C)C(=CC[C@@H]4[C@@]5(C)CC[C@H](O)C(C)(C)[C@@H]5CC[C@]43C)[C@H]12` [URSOLIC ACID], which IC50 [1] is on record?
Its IC50 is 29.4 µM.

For `CCCCOC(=O)[C@]12CC[C@@H](C)[C@H](C)[C@H]1C1=CC[C@@H]3[C@@]4(C)CC[C@H](O)C(C)(C)[C@@H]4CC[C@@]3(C)[C@]1(C)CC2`, which IC50 [1] is on record?
The IC50 was 15.6 µM.

With `C[C@H]1[C@H](C)CC[C@]2(C(=O)O)CC[C@]3(C)C(=CC[C@@H]4[C@@]5(C)CCC(=O)C(C)(C)[C@@H]5CC[C@]43C)[C@H]12` [URSONIC ACID] as the compound, how does the IC50 [1] read?
The IC50 was 21.4 µM.

With `C=C(C)[C@@H]1CC[C@]2(C)[C@H](CC=C3[C@@H]4[C@@H](C)[C@H](C)CC[C@]4(C(=O)O)CC[C@]32C)[C@@]1(C)CCC(=O)OC` as the compound, how does the Activity [2] read?
The Activity was 62.77%.

What about the IC50 [1] of the same compound?
Its IC50 is over 30 µM.

For `C[C@H]1[C@H](C)CC[C@]2(C(=O)O)CC[C@]3(C)C(=CC[C@@H]4[C@@]5(C)CC[C@H](OC(=O)CCC(=O)O)C(C)(C)[C@@H]5CC[C@]43C)[C@H]12`, which IC50 [1] is on record?
Its IC50 is 8.65 µM.

And the Activity (PC-3)?
The Activity was “Active”.

And the Activity (A549)?
Its Activity is “Active”.

What about the Activity [3] of the same compound?
Its Activity is 7.27%.

And the Activity [4]?
The Activity was 13.1%.

And the Activity [5]?
Its Activity is 18.5%.

And the Activity [6]?
Its Activity is 24.1%.

And the Activity [7]?
The Activity was 61.37%.

What about the Activity [8] of the same compound?
Its Activity is 18.9%.

What about the Activity [9] of the same compound?
Its Activity is 7.51%.

And the Activity [10]?
Its Activity is 7.36%.

With `CC(C)=CCOC(=O)[C@]12CC[C@@H](C)[C@H](C)[C@H]1C1=CC[C@@H]3[C@@]4(C)CC[C@H](O)C(C)(C)[C@@H]4CC[C@@]3(C)[C@]1(C)CC2` as the compound, how does the IC50 [1] read?
Its IC50 is 10.9 µM.

For `CCCOC(=O)[C@]12CC[C@@H](C)[C@H](C)[C@H]1C1=CC[C@@H]3[C@@]4(C)CC[C@H](O)C(C)(C)[C@@H]4CC[C@@]3(C)[C@]1(C)CC2`, which IC50 [1] is on record?
Its IC50 is 18.3 µM.
